Test results as given in ChEMBL document CHEMBL4725498, “Synthesis and Biological Evaluations of Electrophilic Steroids Inspired by the Taccalonolides” (ACS Med Chem Lett, 2020).
The source made the active and inactive calls. The calls are words filed in the database; no cut-off is given here.

Columns and labels:
HeLa [1] = assay: Antiproliferative activity against human HeLa cells assessed as growth inhibition measured after 48 hrs by sulforhodamine B assay; type: functional
In short: (§1)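 HeLa cells exposed to compound for 48 h, then growth measured by sulforhodamine B (SRB) staining. GI50 (50% growth inhibition), TGI (total growth inhibition) and LC50 (50% cytotoxicity) were read from concentration–response data. Values are average ± SEM, n = 3–5.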

HeLa [2] = assay: Cytotoxicity against human HeLa cells assessed as reduction in cell viability measured after 48 hrs by sulforhodamine B assay; type: functional; details: read-out: LC50 (the source's name); in short: as §1
Sus scrofa = organism: Sus scrofa; assay: Inhibition of porcine brain tubulin polymerization assessed as reduction in rate and extent of tubulin polymerization at 20 uM by turbidimetric assay
In short: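 Purified porcine brain tubulin (20 μM) was incubated with 20 μM compound or DMSO vehicle. Polymerization was monitored turbidimetrically after shift to 37 °C.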

MDA-MB-453 = assay: Cytotoxicity against human MDA-MB-453 cells assessed as reduction in cell viability measured after 48 hrs by sulforhodamine B assay; type: functional
In short: (§2)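 Breast lines were tested in a 48 h SRB assay: four molecularly diverse triple-negative lines plus nontumorigenic MCF 10A, with MCF 10A tested up to 50 μM. LC50 values came from concentration–response curves. Complete cytotoxicity was taken as the concentration giving full cell kill after 48 h incubation.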

MDA-MB-231 = assay: Cytotoxicity against human MDA-MB-231 cells assessed as reduction in cell viability measured after 48 hrs by sulforhodamine B assay; type: functional; in short: as §2
BT-549 = assay: Cytotoxicity against human BT-549 cells assessed as reduction in cell viability measured after 48 hrs by sulforhodamine B assay; type: functional; details: read-out: LC50 (the source's name); in short: as §2
HCC1937 = assay: Cytotoxicity against human HCC1937 cells assessed as reduction in cell viability measured after 48 hrs by sulforhodamine B assay; type: functional; details: read-out: LC50 (the source's name); in short: as §2
[3] = Selectivity index, ratio of LC50 for human HeLa cells to LC50 for human HCC1937 cells measured after 48 hrs by sulforhodamine B assay; type: functional
ES2 = assay: Antiproliferative activity against human ES-2 cells assessed as reduction in cell growth at 0.01 to 10 uM incubated for 48 hrs by SRB assay; type: functional, cell-based; details: dose microM 0.01-10, time 48.0 hrs
SK-OV-3 [4] = assay: Antiproliferative activity against human SKOV3 cells assessed as reduction in cell growth at 0.01 to 10 uM incubated for 48 hrs by SRB assay; type: functional, cell-based; details: dose microM 0.01-10, time 48.0 hrs
OVCAR-5 = assay: Antiproliferative activity against human OVCAR-5 cells assessed as reduction in cell growth at 0.01 to 10 uM incubated for 48 hrs by SRB assay; type: functional, cell-based; details: dose microM 0.01-10, time 48.0 hrs
SK-OV-3 [5] = assay: Antiproliferative activity against human SKOV3-M6/6 cells assessed as reduction in cell growth at 0.01 to 10 uM incubated for 48 hrs by SRB assay; type: functional, cell-based; details: dose microM 0.01-10, time 48.0 hrs

Row | Structure (SMILES) | GI50 (HeLa [1]) | TGI (HeLa [1]) | CC50 (HeLa [2]) | other results
1 | CO[C@@H]1CC(=O)[C@@]2(C)CC[C@H]3[C@@H](C[C@H](O)[C@H]4CC=CC[C@@]43C)[C@H]12 | 17.5 µM | 30.1 µM | 48.1 µM | –
2 | CO[C@@H]1CC(=O)[C@@]2(C)CC[C@H]3[C@@H](CC(=O)[C@H]4CC=CC[C@@]43C)[C@H]12 | 19.4 µM | 35.5 µM | > 50 µM | –
3 | C[C@]12C[C@H]3O[C@H]3C[C@@H]1CC[C@@H]1[C@@H]2CC[C@]2(C)[C@@H]3O[C@@H]3C(=O)[C@@H]12 | 34.7 µM | > 50 µM | > 50 µM | –
4 | C[C@]12CC=CC[C@@H]1C(=O)C[C@@H]1[C@@H]2CC[C@]2(C)C(=O)C=C[C@@H]12 | 0.76 µM | 0.98 µM | 1.29 µM | –
5 | C[C@]12C[C@H]3O[C@H]3C[C@@H]1CC[C@@H]1[C@@H]2CC[C@]2(C)C(=O)CC[C@@H]12 | 19.2 µM | 29.8 µM | 43.4 µM | –
6 | C[C@]12CC=CC[C@@H]1CC[C@H]1[C@@H]3[C@@H]4O[C@@H]4C(=O)[C@@]3(C)CC[C@@H]12 | 0.7 µM | 1 µM | 1.48 µM | –
7 | C[C@]12CC[C@H](O)C[C@@H]1CC[C@@H]1[C@@H]2CC[C@]2(C)C(=O)C=C[C@@H]12 | 0.42 µM | 0.77 µM | 1.18 µM | –
8 | C[C@]12C[C@H]3O[C@H]3C[C@@H]1[C@@H](O)C[C@@H]1[C@@H]2CC[C@]2(C)C(=O)C=C[C@@H]12 | 1.18 µM | 1.62 µM | 2.37 µM | inhibition (Sus scrofa): Active
9 | C[C@]12CC=CC[C@@H]1C(=O)C[C@H]1[C@@H]3[C@@H]4O[C@@H]4C(=O)[C@@]3(C)CC[C@@H]12 | 0.82 µM | 1.09 µM | 1.57 µM | –
10 | C[C@]12CC[C@H]3[C@@H](CC[C@H]4C[C@@H]5O[C@@H]5C[C@@]43C)[C@@H]1[C@H](O)[C@H]1O[C@H]12 | > 50 µM | > 50 µM | > 50 µM | –
11 | C[C@]12C[C@H]3O[C@H]3C[C@@H]1CC[C@@H]1[C@@H]2CC[C@]2(C)[C@@H]3O[C@@H]3C[C@@H]12 | > 50 µM | > 50 µM | > 50 µM | –
12 | C[C@]12C[C@H]3O[C@H]3C[C@@H]1CC[C@@H]1[C@@H]2CC[C@]2(C)C=CC(=O)[C@@H]12 | 9.2 µM | 12.8 µM | 18.2 µM | –
13 | Cc1ccc(S(=O)(=O)N2[C@@H]3C[C@@]4(C)[C@@H](CC[C@H]5[C@@H]6[C@@H]7O[C@@H]7C(=O)[C@@]6(C)CC[C@@H]54)C[C@@H]32)cc1 (stereo partly specified) | 0.45 µM | 0.54 µM | 0.66 µM | LC50 (concentration killing 50% of cells) (MDA-MB-453): 0.35 µM; inhibition (Sus scrofa): inactive; LC50 (concentration killing 50% of cells) (MDA-MB-231): 0.47 µM; CC50 (BT-549): 0.26 µM; CC50 (HCC1937): 0.76 µM
14 | CC(C)(C)OC(=O)N1[C@@H]2C[C@@]3(C)[C@@H](CC[C@H]4[C@@H]5[C@@H]6O[C@@H]6C(=O)[C@@]5(C)CC[C@@H]43)C[C@@H]21 | 0.64 µM | 0.68 µM | 0.73 µM | –
15 | C[C@]12CCC(=O)C[C@@H]1CC[C@@H]1[C@@H]2CC[C@]2(C)C(=O)C=C[C@@H]12 | 0.38 µM | 0.75 µM | 1.27 µM | –
16 | C[C@]12CC=CC[C@@H]1[C@@H](O)C[C@@H]1[C@@H]2CC[C@]2(C)C(=O)C=C[C@@H]12 | 0.277 µM | 0.41 µM | 0.7 µM | –
17 | C[C@]12C[C@H]3O[C@H]3C[C@@H]1C(=O)C[C@H]1[C@@H]3[C@@H]4O[C@@H]4C(=O)[C@@]3(C)CC[C@@H]12 | 2.06 µM | 2.66 µM | 3.7 µM | –
18 | CO[C@@H]1CC(=O)[C@@]2(C)CC[C@H]3[C@@H](C[C@H](O)[C@H]4C[C@@H]5O[C@@H]5C[C@@]43C)[C@H]12 | > 50 µM | > 50 µM | > 50 µM | –
19 | C[C@]12C[C@H]3O[C@H]3C[C@@H]1[C@@H](O)C[C@H]1[C@@H]3[C@@H]4O[C@@H]4C(=O)[C@@]3(C)CC[C@@H]12 | 2.01 µM | 2.5 µM | 3.29 µM | –
20 | C[C@]12CC=CC[C@@H]1[C@@H](O)C[C@H]1[C@@H]3[C@@H]4O[C@@H]4C(=O)[C@@]3(C)CC[C@@H]12 | 0.71 µM | 0.93 µM | 1.32 µM | –
21 | CO[C@@H]1CC(=O)[C@@]2(C)CC[C@H]3[C@@H](CC(=O)[C@H]4C[C@@H]5O[C@@H]5C[C@@]43C)[C@H]12 | > 50 µM | > 50 µM | > 50 µM | –
22 | C[C@]12CCC(=O)C[C@@H]1CC[C@H]1[C@@H]3[C@@H]4O[C@@H]4C(=O)[C@@]3(C)CC[C@@H]12 | 1 µM | 1.4 µM | 1.9 µM | LC50 (concentration killing 50% of cells) (MDA-MB-453): 1.01 µM; RatioLC50 [3]: 2; LC50 (concentration killing 50% of cells) (MDA-MB-231): 1.23 µM; CC50 (BT-549): 1.34 µM; CC50 (HCC1937): 0.7 µM
23 | C[C@]12C[C@@H]3N[C@@H]3C[C@@H]1CC[C@H]1[C@@H]3[C@@H]4O[C@@H]4C(=O)[C@@]3(C)CC[C@@H]12 | 0.47 µM | 0.75 µM | 1.42 µM | –
24 | C[C@]12CC[C@H](O)C[C@@H]1CC[C@H]1[C@@H]3[C@@H]4O[C@@H]4C(=O)[C@@]3(C)CC[C@@H]12 | 1.3 µM | 1.8 µM | 2.2 µM | LC50 (concentration killing 50% of cells) (MDA-MB-453): 1.08 µM; RatioLC50 [3]: 2; LC50 (concentration killing 50% of cells) (MDA-MB-231): 1.4 µM; CC50 (BT-549): 1.43 µM; CC50 (HCC1937): 0.82 µM
25 | C[C@]12C[C@H]3O[C@H]3C[C@@H]1C(=O)C[C@@H]1[C@@H]2CC[C@]2(C)C(=O)C=C[C@@H]12 | 0.76 µM | 1.28 µM | 2.04 µM | inhibition (Sus scrofa): Active
26 | C[C@]12C[C@H]3O[C@H]3C[C@@H]1CC[C@@H]1[C@@H]2CC[C@]2(C)C(=O)C=C[C@@H]12 | 0.31 µM | 0.51 µM | 0.86 µM | inhibition (Sus scrofa): Active; CC50 (MDA-MB-231; read-out: LC50 (the source's name)): 1.58 µM; CC50 (BT-549): 0.45 µM; CC50 (HCC1937): 1.78 µM
27 | C[C@]12C[C@H]3O[C@H]3C[C@@H]1CC[C@H]1[C@@H]3[C@@H]4O[C@@H]4C(=O)O[C@@]3(C)CC[C@@H]12 | 28.2 µM | > 50 µM | > 50 µM | –
28 | CC(=O)O[C@H]1[C@H]2[C@H]([C@@H]3[C@@H](O)[C@@H]4[C@H]([C@H](C)[C@H]5O[C@]56OC(=O)[C@@](C)(O)[C@]46C)[C@@]3(C)[C@H]1OC(C)=O)[C@@H](O)C(=O)[C@H]1C[C@@H]3O[C@@H]3[C@H](OC(C)=O)[C@]21C | – | – | – | Activity (ES2): Active; Activity (SK-OV-3 [4]): Active; Activity (OVCAR-5): Active; Activity (SK-OV-3 [5]): Active
